Experimental data taken from ChEMBL document CHEMBL1147081, “Structure of the deacetylase LpxC bound to the antibiotic CHIR-090: Time-dependent inhibition and specificity in ligand binding” (Proc Natl Acad Sci U S A, 2007).
Active and inactive are the calls of the source. No cut-off for these calls is given here.

Columns and labels:
Rhizobium leguminosarum [1] = assay: Ratio of Kcat to Km of Rhizobium leguminosarum LpxC
Outline: (§1)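 Wild-type and site-directed mutant LpxC (E. coli, R. leguminosarum) expressed and purified, then assayed by a previously described method. Substrate was UDP-3-O-(R-3-hydroxymyristoyl)-N-acetylglucosamine, varied for Michaelis–Menten analysis. KM and kcat came from data sets pooling multiple independent experiments.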

Rhizobium leguminosarum [2] = assay: Inhibition of Rhizobium leguminosarum LpxC at 0.5 uM
Rhizobium leguminosarum [3] = assay: Activity of Rhizobium leguminosarum LpxC; outline: as §1
[4] = biological target: T1, UDP-3-O-acyl-N-acetylglucosamine deacetylase (Aquifex aeolicus (strain VF5)) (UniProt O67648); assay: Inhibition of Aquifex aeolicus LpxC
T1 sequence (whole entry): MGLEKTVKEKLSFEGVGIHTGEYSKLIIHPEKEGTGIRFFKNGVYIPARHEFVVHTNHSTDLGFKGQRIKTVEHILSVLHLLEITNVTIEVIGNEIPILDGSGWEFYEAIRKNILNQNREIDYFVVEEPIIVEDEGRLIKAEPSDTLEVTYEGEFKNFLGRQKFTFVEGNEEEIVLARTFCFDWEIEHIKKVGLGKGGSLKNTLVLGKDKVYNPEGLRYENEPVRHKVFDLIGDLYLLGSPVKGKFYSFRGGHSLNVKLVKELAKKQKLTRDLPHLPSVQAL

[5] = biological target: T2, UDP-3-O-acyl-N-acetylglucosamine deacetylase (Escherichia coli K-12) (UniProt P0A725); assay: Inhibition of Escherichia coli LpxC at 4 nM
T2 sequence (whole entry): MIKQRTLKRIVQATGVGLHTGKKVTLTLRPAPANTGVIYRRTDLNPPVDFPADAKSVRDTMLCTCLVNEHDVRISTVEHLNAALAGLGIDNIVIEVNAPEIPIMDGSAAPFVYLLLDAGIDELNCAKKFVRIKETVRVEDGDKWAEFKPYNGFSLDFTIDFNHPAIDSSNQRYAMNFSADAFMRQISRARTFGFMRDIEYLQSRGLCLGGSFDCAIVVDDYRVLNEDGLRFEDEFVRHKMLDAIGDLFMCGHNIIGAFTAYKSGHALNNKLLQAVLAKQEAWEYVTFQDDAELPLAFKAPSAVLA

kcat/Km (Rhizobium leguminosarum [1]): 3.5 10^6/M/s
inhibition (Rhizobium leguminosarum [2]): 50%
Km (Rhizobium leguminosarum [3]): 4.8 µM
kcat (Rhizobium leguminosarum [3]): 1.7 s⁻¹
Activity [4]: Active
inhibition [5]: > 75%
Structure (SMILES): C[C@@H](O)[C@H](NC(=O)c1ccc(C#Cc2ccc(CN3CCOCC3)cc2)cc1)C(=O)NO
